Assay outcomes from PubChem.
Sampled rows, rich in hits. Any-hit rate of the full collection: about 2.7%.
Rev-erbA mod: modulators of Rev-erb alpha DNA binding, primary screen, biochemical, FITC-DNA, fluorescence polarization, uHTS; 0.79% of 370,000 active; Nuclear receptor subfamily 1 group D member 1 (Homo sapiens), P20393; activity, % at 10 µM; Rev-erbα–FITC-DNA binding, 90 min; AID 1259318, 2017;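 active = activity above about 14%, limit read from the data; passing the limit was not always enough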
MC4R antagonist: MC4R antagonists of cAMP signaling, primary screen, cell-based, TR-FRET, antagonist arm of biased-ligand search; inhibition, % at 6.5 µM; 0.48% of 360,000 active; MC4R-expressing cells, MTII-stimulated cAMP, LANCE TR-FRET;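 active = inhibition above its plate's cutoff, the mean of tested wells on that plate plus 3 SD, cut at about 29% in these data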
Target sequence (P32245 whole entry, looked up): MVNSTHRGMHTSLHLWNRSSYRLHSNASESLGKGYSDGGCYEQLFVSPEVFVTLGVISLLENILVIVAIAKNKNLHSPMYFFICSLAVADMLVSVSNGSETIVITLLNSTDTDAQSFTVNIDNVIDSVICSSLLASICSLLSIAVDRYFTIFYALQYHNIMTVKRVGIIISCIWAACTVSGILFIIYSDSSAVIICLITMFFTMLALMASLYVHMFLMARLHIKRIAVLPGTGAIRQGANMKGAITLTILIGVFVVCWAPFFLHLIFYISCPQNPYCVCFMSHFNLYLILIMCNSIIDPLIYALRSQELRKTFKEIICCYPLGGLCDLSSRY
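System: U2OS cells stably expressing human melanocortin 4 receptor (MC4R). Reagent: Melanotan II challenge after compound preincubation. Doses: 6.5 µM. Times: 30-min compound, 1-h challenge, 1-h detection, room temperature. Measured by: TR-FRET with Eu-cAMP and labeled anti-cAMP, 671 nm. Replicates: singlicate.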
NR2E3 ag-1: NR2E3 agonists in two-hybrid cells, primary screen, cell-based, luminescence, CHO-S, Gal4-NCOR/VP16-NR2E3; Photoreceptor-specific nuclear receptor (Homo sapiens), Q9Y5X4; luciferase; inhibition of corepressor binding, % at 3.98 µM; 0.35% of 360,000 active; AID 602229, 2012;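 active = inhibition above the mean of all tested compounds plus 3 SD, cut at about 70% in these data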;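 also: higher means lower luciferase signal from less NR2E3 corepressor binding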
NR2E3 ag-2: inhibitors of NR2E3-RetCOR corepressor binding, primary screen, NR2E3 agonist project, biochemical, TR-FRET, GST-NR2E3, biotin-RetCOR | 1536-well | 0.12% of 320,000 active | inhibition of corepressor binding, % at 4.78 µM | Photoreceptor-specific nuclear receptor (Homo sapiens), Q9Y5X4;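 active = percent inhibition above the cutoff of mean plus 3 SD of all tested compounds, set per screening campaign, cut at about 20% in these data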
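Test system – NR2E3–RetCOR corepressor complex · Quantity – NR2E3 fusion 1.35 nM · Buffer or medium – Tris pH 7.5 · Incubation – Compound–protein incubation for 5 h at 4 °C · Technique – TR-FRET, Eu(K)-anti-GST donor, streptavidin-D2 acceptor, ex 340, em 617/671 nm · Evaluation – percent inhibition of 671/617 nm emission ratio versus biotin and DMSO controls · Plate – 1536-well format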
MC4R ag barr: MC4R agonists recruiting beta-arrestin, primary screen, cell-based, luminescence, agonist arm of biased-ligand search; 0.98% of 360,000 active; Melanocortin receptor 4 (Homo sapiens), P32245; activation, % at 8.9 µM; U2OS MC4R beta-arrestin complementation; percent of melanotan II response, DMSO zero; AID 540308, 2011;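 active = activation above a per-plate cutoff, the mean activation of sample wells on that plate plus 3 SD, cut at about 8% in these data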
PG9 binder: binders of HIV-1 gp120 antibody PG9, primary screen, biochemical, TR-FRET. HIV-1 gp120 / PG9 antibody interaction. TR-FRET gp120-PG9 antibody binding. inhibition, % at 6.7 µM. 0.43% of 360,000 active. AID 624416, 2012; in the data active = inhibition above about 8.5%
A number is an active result; i = inactive; nt = no result shown.

SMILES	Rev-erbA mod	MC4R antagonist	NR2E3 ag-1	NR2E3 ag-2	MC4R ag barr	PG9 binder
C=CCc1c(C)nc(-c2ccccc2)nc1Nc1ccccc1O	i	i	i	i	i	i
Cc1ccc(C(=O)NC(=S)NCC(=O)c2ccccc2)cc1	i	i	i	i	11	i
CC(=O)CSc1nnc(-c2ccc(S(=O)(=O)N3CCCC3)cc2)n1C	i	i	i	i	i	i
CN(C)CCCN(C(=O)c1ccc2c(c1)CCCC2)c1nc2cc3c(cc2s1)OCO3	i	i	i	i	8.6	i
O=C(OCCN1CCCC1)C1(c2ccccc2)CCCC1	i	i	i	nt	i	i
CCC(C)c1ccccc1NC(=O)CN(C)CCOc1ccc(Cl)cc1 (centres undefined)	i	i	i	i	8.6	i
CCOC1=C2[C@H](c3ccccc3)N(S(=O)(=O)c3ccc(C)cc3)C(C(C)(C)C)[C@H]2n2c(=O)n(-c3ccccc3)c(=O)n2C1 (some centres undefined)	i	nt	i	nt	nt	i
Cc1ccc(-n2c(-c3cccs3)nc3nc4ccccc4nc32)cc1	i	nt	nt	i	nt	i
COc1ccc(-c2n[nH]c(C)c2-c2ccc(Cl)cc2)c(O)c1	i	i	i	i	9.1	i
O=C(NCc1ccco1)C1CCCN(S(=O)(=O)c2cc(Cl)ccc2Cl)C1 (centres undefined)	i	i	i	i	i	i
COc1cccc(-c2cnc3c(NC(C)=O)cc(-c4ccc(C(=O)NC5CC5)cc4)cn23)c1	i	i	i	nt	8.8	i
Cc1nnc(NC(=O)c2nc(S(=O)(=O)Cc3ccccc3)ncc2Cl)s1	i	i	i	i	i	i
CC(=O)Nc1cccc(-c2cc(NC(C)=O)c3ncc(-c4cccc(C(C)=O)c4)n3c2)c1	i	i	i	nt	8.6	i
Nc1nnnn1/N=C/c1ccccc1OCc1ccc(Cl)cc1	i	i	i	i	8.3	i
COc1ccc(/C=C/C(=O)c2nc3ccccc3n2CC(=O)c2ccc(OC)cc2)cc1	i	i	i	i	i	i
CCOC(=O)c1c(C)oc2c(F)c(F)c(F)c(F)c2c1=O	i	32.6	i	i	i	i
O=C(CCc1ccccc1)N=C1SC2CS(=O)(=O)CC2N1Cc1ccccc1 (centres undefined)	i	i	i	i	8.9	i
NC(=O)NN=C1CCC(O)CC1CC(=O)O (centres undefined)	i	nt	nt	nt	nt	i
CCOC(=O)c1cnc2ccc(OCC)cc2c1N1CCN(c2ccccc2OC)CC1	nt	32.1	i	i	i	nt
Cc1nc2ccc(NC(=O)N3CCOCC3)cc2s1	i	i	i	i	i	i
CCCn1c(=O)[nH]c(=O)c2c1nc(-c1ccc(OC(F)(F)C(F)C(F)(F)F)cc1)n2CCOC (centres undefined)	i	i	i	i	10.0	i
CCN1CCN(C2=CC3=CC(=C(C#N)C#N)CCC3CC2)CC1 (centres undefined)	nt	i	i	nt	i	nt
COc1ccc2cc(/C=N/NC(=O)CSCc3ccc([N+](=O)[O-])cc3)c(Cl)nc2c1	i	i	i	i	12	i
CC[C@]12C(=O)N(C)C[C@H]([C@@H]3C(=O)N(C)C(=O)[C@@H]31)N2C(=O)c1ccc(Cl)cc1	i	i	i	nt	i	i
Cc1ccc(C)c(NC(=O)c2c(Cl)nc3ccccn23)c1	i	i	i	i	i	i
SMILES	Rev-erbA mod	MC4R antagonist	NR2E3 ag-1	NR2E3 ag-2	MC4R ag barr	PG9 binder
Cc1ccc2[nH]c3c(N4CCN(Cc5ccc6c(c5)OCO6)CC4)ncnc3c2c1	nt	nt	nt	nt	nt	i
O=C(CSc1ccc(Cl)cc1)Nc1ccc(N2CCN(C(=O)c3ccc(Cl)cc3)CC2)cc1	i	i	i	i	14	i
C=CCc1ccc(OCC(O)COc2ccc(CC=C)cc2OC)c(OC)c1	i	i	i	i	8.7	i
Cc1ccc(S(=O)(=O)N2CCC(=O)N(CCOCc3cccc(F)c3)CC2)cc1	i	i	i	i	8.4	i
CC(C)Cn1c(N)c(C(=O)CSc2ccccc2)c(=O)n(C)c1=O	i	i	i	i	i	i
O=C(N/N=C\c1ccc(F)cc1)c1cc(OCC(F)(F)F)ccc1OCC(F)(F)F	i	i	i	i	i	i
O=C(CCl)N(c1ccccc1)c1c[nH]c2ccccc12	i	i	i	i	19	i
S=C(N/N=C/c1ccc(Cl)c(Cl)c1)Nc1ccccc1Cl	i	i	i	i	9.3	i
CCOC(=O)c1cnc2ccc(C(=O)OC)cc2c1Nc1ccc(C(=O)O)cc1	i	i	i	i	i	i
Cc1ccccc1NC(=O)/C=C/c1ccc([N+](=O)[O-])s1	nt	i	85	i	i	nt
O=[N+]([O-])C(/C=C(/Cl)[N+](=O)[O-])=C(N1CCCCC1)N1CCCCC1	i	i	i	i	i	i
O=C(NCc1ccc(Cl)cc1)c1ccc(S(=O)(=O)N2CCCCC2)cc1	i	i	i	i	9.4	i
Cc1ccc(C(=O)N2CCN(c3ccc(NC(=S)NC(=O)Cc4ccccc4)cc3)CC2)cc1	i	i	72	i	i	i
CC[C@](C)(O)c1cc2ccccc2c(=O)o1	i	i	i	nt	i	i
CCOc1ccc(C(=O)Nc2ccc(N3CCN(C)CC3)cc2)cc1Br	i	i	i	i	i	i
CCC(=O)Nc1cccc(NC(=O)CN2CCN(c3ccccc3OC)CC2)c1	nt	i	i	i	i	nt
O=C(N/N=C/c1ccsc1)c1cc(-c2ccncc2)nc2ccccc12	i	i	i	i	i	i
O=C(O)c1ccc(Sc2nnc(-c3cccc(Br)c3)o2)c([N+](=O)[O-])c1	i	i	i	i	i	i
CCOC(=O)c1oc2ccc(S(=O)(=O)Nc3ccc4c(c3)n(C)c(=O)n4C)cc2c1C	i	i	77	i	i	i
Cc1ccccc1N1CCN(C(=O)c2ccccc2NC(=O)/C=C\C(=O)O)CC1	i	i	i	i	i	i
COc1ccc(/C=C/C(=O)OCC(=O)c2ccc3c(c2)NC(=O)CO3)cc1	i	i	i	i	13	i
COc1ccc(Nc2nc(N)nc(CCl)n2)cc1	i	i	i	i	18	i
O=C(c1cc(COc2ccc3ncccc3c2)on1)N1CCCC(O)C1 (centres undefined)	i	i	i	i	i	i
CC(=O)N(C)c1cccc(-c2ccc3nnc(C)n3n2)c1	i	i	i	i	i	i
CCCCOc1ccc(NC(=O)Cn2c(=O)ccc3c(C)cc(C)nc32)cc1	i	i	i	i	i	9.0
